In brackets after ≈: the same amount, converted by molar mass.
How the values were obtained:
[1] = Mean half-life in Swiss albino male mice at 1 mg/kg per compound (administered iv in a mixture of 5 compounds to 3 mice) assessed by LCMS/MS.; format: ADME, organism-based; conditions: mouse, in vivo
Method in brief: (§1)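 Male Swiss albino mice (~30 g), 3 per experiment, mostly dosed as mixtures of 5 compounds iv via the lateral tail vein. Vehicle: 10% DMSO/90% 50 mM Na2HPO4 with 0.5% Tween-80. Plasma stored at −20 °C and quantified by LC-MS after acetonitrile precipitation.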

[2] = Mean time to peak plasma concentration in Swiss albino male mice at […] per compound (administered orally in a mixture of 5 compounds to 3 mice) assessed by LCMS/MS.; format: ADME, organism-based; conditions: mouse, po
[3] = Solubility at 25 degC of compound (diluted from DMSO) in PBS at pH 7.4 determined after 24h (1h sonication, 22h shaking, 1h sonication) by LCMS/MS; format: physicochemical
[4] = Mean plasma concentration at 24h in Swiss albino male mice at […] per compound (administered orally in a mixture of 5 compounds to 3 mice) assessed by LCMS/MS.; format: ADME, organism-based; conditions: mouse, po
[5] = Mean plasma concentration at 4h in Swiss albino male mice at […] per compound (administered orally in a mixture of 5 compounds to 3 mice) assessed by LCMS/MS.; format: ADME, organism-based; conditions: mouse, po
[6] = Percentage of parent compound remaining after incubation for 90 minutes with cyropreserved mouse hepatocytes at a concentration of 1uM compound and […], determined by LCMS; format: ADME, tissue-based, Hepatocyte; conditions: cryopreserved mouse hepatocytes, read-out: Stability
Method in brief: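 Compound was incubated at 1 µM final (2 µM working solution mixed 1:1 with hepatocyte suspension) in supplemented KHB pH 7.4. Conditions: 37 °C, 5% CO2, gentle mixing, duplicates. Reaction quenched with ice-cold acetonitrile containing standard; analysed by LC-MS/MS. % remaining = AUC at t / AUC at T0.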

Schistosoma mansoni [7] = experiment: Concentration required to kill 50% of 21 day old worms 5 days after drug treatment.; format: functional, organism-based; conditions: Puerto Rican, 120 h
Method in brief: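 Juvenile S. mansoni (Puerto Rican strain) were perfused from CD1 mice 3 weeks post-infection and washed. They were cultured 6–8 per well in 200 µL DMEM with 2 mM glutamine, penicillin/streptomycin and 10% FCS at 37 °C, 5% CO2. Viability of individual worms was scored on day 5 after dosing (120 h).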

[8] = Mean AUC inf in Swiss albino male mice at 1 mg/kg per compound (administered iv in a mixture of 5 compounds to 3 mice) assessed by LCMS/MS.; format: ADME, organism-based; conditions: male, Swiss albino, mouse, in vivo
Method in brief: as §1, with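 “Tween-80. Blood sampled at 5, 15, 30 min and 1, 2, 4, 8, 24 h.” for “Tween-80.”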

[9] = Mean observed clearance in Swiss albino male mice at 1 mg/kg per compound (administered iv in a mixture of 5 compounds to 3 mice) assessed by LCMS/MS.; format: ADME, organism-based; conditions: male, Swiss albino, mouse, in vivo, read-out: Clearance (converted)
Method in brief: as §1, with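 “Tween-80. Blood sampled at 5, 15, 30 min and 1, 2, 4, 8, 24 h.” for “Tween-80.”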

[10] = Mean oral bioavailability in Swiss albino male mice at […] per compound (administered in a mixture of 5 compounds to 3 mice) assessed by LCMS/MS.; further: dose 2.5 mg/kg; format: ADME, organism-based; conditions: male, Swiss albino, mouse, in vivo, read-out: Bioavailability
[11] = Concentration required to kill 50% HepG2 cells as detected by MTT staining; format: toxicity, cell-based; conditions: homo sapiens, read-out: TC50 (the source's name)
[12] = Mean volume of distribution at steady state in Swiss albino male mice at 1 mg/kg per compound (administered iv in a mixture of 5 compounds to 3 mice) assessed by LCMS/MS.; format: ADME, organism-based; conditions: mouse, in vivo, read-out: Volume; method in brief: as §1
Schistosoma mansoni [13] = experiment: Concentration required to kill 50% of 42 day old worms 5 days after drug treatment.; format: functional, organism-based; conditions: Puerto Rican, 120 h
Method in brief: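 Adult S. mansoni were perfused from CD1 mice 6 weeks post-infection and washed. They were cultured 3 pairs per well in 1 mL DMEM with 2 mM glutamine, penicillin/streptomycin and 10% FCS […] at 37 °C, 5% CO2. Viability of individual worms was scored on day 5 (120 h).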

[14] = Concentration required to kill 50% MRC-5 cells as detected by Alamar blue staining; format: toxicity, cell-based, MRC5; conditions: homo sapiens, read-out: TC50 (the source's name)

| Compound | half-life [1] [min] | Tmax [2] [min] | solubility kinetic at 24 h [3] [µM] | concentration at 24 h [4] [ng/mL] | concentration at 4 h [5] [ng/mL] | remaining at 1.5 h, 1 µM [6] [%] | AUC(0-inf) [8] [ng·h/mL] | clearance [9] [mL/min/kg] | bioavailability [10] [%] | Vd [12] [L/kg] | EC50 (Schistosoma mansoni [7]) [nM] | CC50 [11] [nM] | EC50 (Schistosoma mansoni [13]) [nM] | CC50 [14] [nM] |
| --- | --- | --- | --- | --- | --- | --- | --- | --- | --- | --- | --- | --- | --- | --- |
| Cc1nc2cnc(-c3ccc(F)c(C(F)(F)F)c3)cn2c1-c1c(F)cc(OP(=O)(O)O)cc1F | 139 | 15 | 136 (≈ 68.4 µg/mL) | 0.1 | 15.6 | 40.8 | 111 | 75.3 | 39.3 | 7.18 | 103 | 6800 | – | – |
| CC(C)c1cccc(-c2ccc3nnc(-c4cccc(NS(C)(=O)=O)c4)n3c2)c1 | – | – | – | – | – | – | – | – | – | – | 24600 | – | – | > 50000 |
| COc1ccc(-c2nnc3ccc(-c4cccc(C(C)C)c4)cn23)cn1 | – | – | – | – | – | – | – | – | – | – | 24200 | – | – | 45800 |
| CC(C)c1nc2cnc(-c3ccc(F)c(C(F)(F)F)c3)cn2c1-c1c(F)cc(OP(=O)(O)O)cc1F | 25 | 15 | 179 (≈ 95.1 µg/mL) | 0.1 | 4.01 | 0.9 | 54.7 | 153 | 21.4 | 3.62 | 25 | 6500 | 27.2 | – |

Further lines, with some results ahead:

| half-life [1] [min] | Tmax [2] [min] | solubility kinetic at 24 h [3] [µM] | concentration at 24 h [4] [ng/mL] | concentration at 4 h [5] [ng/mL] | remaining at 1.5 h, 1 µM [6] [%] | AUC(0-inf) [8] [ng·h/mL] | clearance [9] [mL/min/kg] | bioavailability [10] [%] | Vd [12] [L/kg] | Compound | EC50 (Schistosoma mansoni [7]) [nM] | CC50 [11] [nM] | EC50 (Schistosoma mansoni [13]) [nM] | CC50 [14] [nM] |
| --- | --- | --- | --- | --- | --- | --- | --- | --- | --- | --- | --- | --- | --- | --- |
| – | – | 1.7 (≈ 0.842 µg/mL) | – | – | 80.9 | – | – | – | – | Fc1c(-c2c(C3CC3)nc3cnc(-c4cccc(S(F)(F)(F)(F)F)c4)cn23)ccc2[nH]ncc12 | 35.8 | 20700 | 20.7 | – |
| 538 | 140 | 0.865 (≈ 0.446 µg/mL) | 71.4 | 381 | 68.1 | 1470 | 5.75 | 83.3 | 3.39 | CC(C)c1nc2cnc(-c3ccc(F)c(S(F)(F)(F)(F)F)c3)cn2c1-c1ccc2[nH]ncc2c1F | 8.21 | – | 11.2 | – |
| 425 | 15 | 1.26 (≈ 0.57 µg/mL) | 5.17 | 52.6 | 12.5 | 360 | 23.3 | 45 | 7.39 | CC(C)c1nc2cnc(-c3ccc(F)c(C(F)(F)F)c3)nc2n1-c1c(F)cc(O)cc1F | 128 | 4800 | 71.4 | – |
| – | 20 | 6.55 (≈ 2.96 µg/mL) | 0.01 | 22.4 | 42.2 | 342 | 25.2 | 14.3 | 1.77 | CC(C)c1nn2cnc(-c3ccc(F)c(C(F)(F)F)c3)cc2c1-c1c(F)cc(O)cc1F | 26.9 | 8900 | 21.7 | – |
| 106 | 15 | 6.63 (≈ 3.26 µg/mL) | 0.1 | 16.6 | 31.1 | 231 | 36.2 | 18.4 | 2.64 | CC(C)c1nc2cnc(-c3cccc(S(F)(F)(F)(F)F)c3)cn2c1-c1c(F)cc(O)cc1F | < 12 | 6600 | 23.8 | – |
| 74.4 | 20 | 1.21 (≈ 0.529 µg/mL) | 0.01 | 9.68 | 50.7 | 144 | 58.5 | 21.1 | 4.06 | CCc1nn2cnc(-c3ccc(F)c(C(F)(F)F)c3)cc2c1-c1c(F)cc(O)cc1F | 32.3 | 9800 | 10.9 | – |
| – | 15 | 2.33 (≈ 1.06 µg/mL) | 7 | 55.8 | 33.5 | 320 | 26.2 | 57.1 | 8.08 | Cc1nc2cnc(-c3cccc(C(F)(F)C(F)(F)F)c3)cn2c1-c1c(F)cc(O)cc1F | 35.1 | 9300 | 33.9 | – |

Source: ChEMBL document CHEMBL4651341, “The discovery of a novel series of compounds with single-dose efficacy against juvenile and adult Schistosoma species” (PLoS Negl Trop Dis, 2021)
